Assay results: ChEMBL document CHEMBL3352168, “Potent, orally available, selective COX-2 inhibitors based on 2-imidazoline core” (Eur J Med Chem, 2014)

How the values were obtained:
[1] = biological target: T1, Prostaglandin G/H synthase 2 (Homo sapiens, UniProt P35354); test: Inhibition of human recombinant COX2 using fluorometric substrate by fluorescent inhibitor screening assay
T1 sequence (P35354 whole entry): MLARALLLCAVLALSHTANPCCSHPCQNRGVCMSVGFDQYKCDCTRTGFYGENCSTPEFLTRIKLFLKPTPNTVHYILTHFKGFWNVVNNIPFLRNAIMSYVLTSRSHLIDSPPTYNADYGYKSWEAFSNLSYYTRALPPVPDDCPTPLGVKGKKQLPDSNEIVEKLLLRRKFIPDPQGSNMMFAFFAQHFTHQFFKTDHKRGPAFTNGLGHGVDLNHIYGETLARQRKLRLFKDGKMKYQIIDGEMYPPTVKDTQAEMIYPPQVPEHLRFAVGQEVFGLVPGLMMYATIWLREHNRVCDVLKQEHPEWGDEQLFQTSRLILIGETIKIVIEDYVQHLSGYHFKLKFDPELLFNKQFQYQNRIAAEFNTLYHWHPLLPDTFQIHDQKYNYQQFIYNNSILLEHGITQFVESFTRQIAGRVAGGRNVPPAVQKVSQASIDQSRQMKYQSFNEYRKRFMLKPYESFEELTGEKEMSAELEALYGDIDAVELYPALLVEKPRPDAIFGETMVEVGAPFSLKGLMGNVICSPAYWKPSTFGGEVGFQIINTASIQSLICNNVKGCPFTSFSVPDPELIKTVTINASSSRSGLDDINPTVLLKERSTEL
Summary of the method: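 Human recombinant COX-2 in 100 mM Tris-HCl pH 8.0 with heme and ADHP fluorometric substrate; inhibitor added at final […] (units as printed) from DMSO stocks; reaction started with arachidonic acid, 2 min at room temperature. Resorufin fluorescence read at ex 535/em 590 nm; % inhibition vs no-inhibitor activity; IC50 from concentration–inhibition curve, triplicate determinations.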

[2] = biological target: T2, Prostaglandin G/H synthase 1 (Ovis aries) (UniProt P05979); test: Inhibition of ovine COX1 using fluorometric substrate at 100 uM by fluorescent inhibitor screening assay
T2 sequence (whole entry): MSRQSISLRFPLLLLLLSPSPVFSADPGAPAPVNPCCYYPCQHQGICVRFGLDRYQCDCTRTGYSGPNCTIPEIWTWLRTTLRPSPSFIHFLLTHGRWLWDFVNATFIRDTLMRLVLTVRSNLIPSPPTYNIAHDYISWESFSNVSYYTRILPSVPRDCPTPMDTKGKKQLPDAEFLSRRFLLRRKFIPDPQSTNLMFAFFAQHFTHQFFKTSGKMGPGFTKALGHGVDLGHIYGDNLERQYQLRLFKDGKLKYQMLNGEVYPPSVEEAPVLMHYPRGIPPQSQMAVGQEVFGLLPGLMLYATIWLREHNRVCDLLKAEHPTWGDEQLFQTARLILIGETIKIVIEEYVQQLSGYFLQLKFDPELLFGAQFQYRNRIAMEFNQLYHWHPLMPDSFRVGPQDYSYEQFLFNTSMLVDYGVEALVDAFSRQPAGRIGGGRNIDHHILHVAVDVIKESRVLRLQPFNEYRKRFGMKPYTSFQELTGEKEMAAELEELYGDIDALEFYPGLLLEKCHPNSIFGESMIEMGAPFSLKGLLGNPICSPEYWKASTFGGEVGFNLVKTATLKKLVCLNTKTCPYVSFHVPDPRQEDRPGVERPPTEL

[3] = biological target: T3, Prostaglandin G/H synthase 1 (Ovis aries, UniProt P05979); test: Inhibition of ovine COX1 using fluorometric substrate by fluorescent inhibitor screening assay
T3 sequence (P05979 whole entry): T2 sequence (whole entry)
Summary of the method: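 Ovine COX-1 in 100 mM Tris-HCl pH 8.0 with heme and ADHP fluorometric substrate; inhibitor from DMSO stock, reaction started by arachidonic acid, 2 min at room temperature. Resorufin fluorescence read at ex 535/em 590 nm; percent inhibition calculated against uninhibited activity; reported as % inhibition at 100 (units as printed).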

An IC50 [1] of 2.9 µM and an inhibition [2] of 12.9% were found for `NS(=O)(=O)c1ccc(N2CCN=C2c2cccc(Br)c2)cc1` in this work.

In the case of `Cc1cccc(C2=NCCN2c2ccc(S(C)(=O)=O)cc2)c1`, the IC50 [1] is reported as > 10 µM and the inhibition [2] is reported as 6%.

An IC50 [1] of 8.1 µM and an inhibition [2] of 1.4% were found for `CS(=O)(=O)c1ccc(N2CCN=C2c2cccc(Cl)c2)cc1` in this work.

An IC50 [1] of 1.8 µM and an inhibition [2] of 2.7% were found for `NS(=O)(=O)c1ccc(N2CCN=C2c2ccc(Cl)c(C(F)(F)F)c2)cc1` in this work.

For `Cc1cn(-c2ccc(S(C)(=O)=O)cc2)c(-c2ccc(Cl)cc2)n1`, the IC50 [3] was > 100 µM.

`CC1CN(c2ccc(S(N)(=O)=O)cc2)C(c2cccc(Br)c2)=N1` (racemic) was tested, and the IC50 [1] was > 10 µM and the inhibition [2] was 20.2%.

For `CC1CN(c2ccc(S(N)(=O)=O)cc2)C(c2ccc(Cl)cc2)=N1` (racemic), the IC50 [1] was > 10 µM and the inhibition [2] was 3.2%.

`Cc1cccc(C2=NCCN2c2ccc(S(N)(=O)=O)cc2)c1` was tested, and the IC50 [1] was > 10 µM and the inhibition [2] was 1.5%.

An IC50 [1] of 6.8 µM and an inhibition [2] of 12.6% were found for `CS(=O)(=O)c1ccc(N2CCN=C2c2cccc(Br)c2)cc1` in this work.

With `COc1ccc(C2=NCCN2c2ccc(S(C)(=O)=O)cc2)cc1Cl` the IC50 [1] was > 10 µM and the inhibition [2] was 1.2%.

In the case of `COc1ccc(C2=NCCN2c2ccc(S(C)(=O)=O)cc2)cc1F`, the IC50 [1] is reported as > 10 µM and the inhibition [2] is reported as -1.6%.

For `CC1CN(c2ccc(S(C)(=O)=O)cc2)C(c2ccc(Cl)cc2)=N1` (racemic), the IC50 [1] was > 10 µM and the inhibition [2] was -5.2%.

In the case of `CC1CN(c2ccc(S(C)(=O)=O)cc2)C(c2cccc(Br)c2)=N1` (racemic), the IC50 [1] is reported as > 10 µM and the inhibition [2] is reported as 11.1%.

An IC50 [1] of 3.4 µM and an inhibition [2] of 0.4% were found for `NS(=O)(=O)c1ccc(N2CCN=C2c2ccc(Cl)cc2)cc1` in this work.

An IC50 [1] of 2.5 µM and an inhibition [2] of -8% were found for `NS(=O)(=O)c1ccc(N2CCN=C2c2cccc(Cl)c2)cc1` in this work.

For `CC1CN(c2ccc(S(C)(=O)=O)cc2)C(c2ccc(F)cc2)=N1` (racemic), the IC50 [1] was > 10 µM and the inhibition [2] was 6.3%.
